# Source: PubChem BioAssay AID463141 (The Scripps Research Institute Molecular Screening Center, 2010)
# Screen size: about 330,000 compounds; about 350 (0.11%) were called active. Only a selection was taken, and actives are over-represented in it overall. Unmarked numbers belong to inactive results.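 Rule for the calls: active = activation above the mean of all tested compounds plus 3 SD (cut at about 21% in these data); inactive = the rest.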
# Molecular target: Caspase-3 (Homo sapiens) (UniProt P42574)
# Sequence (P42574 whole entry D9A/D28A/D175A): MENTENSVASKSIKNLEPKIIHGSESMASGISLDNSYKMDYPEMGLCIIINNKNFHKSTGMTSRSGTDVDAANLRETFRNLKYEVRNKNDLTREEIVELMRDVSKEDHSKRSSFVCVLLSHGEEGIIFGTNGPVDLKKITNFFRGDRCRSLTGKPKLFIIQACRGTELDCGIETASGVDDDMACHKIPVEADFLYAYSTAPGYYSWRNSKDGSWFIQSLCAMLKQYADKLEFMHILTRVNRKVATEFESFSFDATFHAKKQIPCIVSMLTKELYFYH
# Assay: procaspase-3 enzyme activation – biochemical, absorbance, PC-3 D3A mutant, single concentration, primary screen (AID 463141);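 note: 0% = DMSO alone and 100% = DMSO wells spiked with extra 5 µM PC-3 D3A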
# Conditions: recombinant procaspase-3 D3A, Ac-DEVD-pNA absorbance 405 nm; at 8.5 µM; active compounds read high
# Outline: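 assay system = Procaspase-3 D3A mutant | signal = absorbance at 405 nm, 0 and 120 min | times = 1 h preincubation plus 2 h reaction at 25 °C | repeats = single replicate | read-out = % activation between DMSO and enzyme-spiked controls | medium = Zinc-free HEPES saline buffer with Triton X-100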
row,Compound,activation
1,COc1ccc2c(c1)c(=O)c(C(=O)c1ccc(Cl)cc1)cn2CC(=O)Nc1ccc(F)cc1,2.32%
2,COC(=O)Cc1cnc(NC(=O)CSc2nc(C(C)C)cc(=O)[nH]2)s1,5.45%
3,Cc1cc(C)c2c(-n3cccc3)c(C(=O)NNS(=O)(=O)c3ccc(F)cc3)sc2n1,-8.55%
4,NC[C@H](Cc1ccccc1)NCCc1cc(C(F)(F)F)cc(C(F)(F)F)c1,-5.68%
5,O=P(c1cccs1)(c1cccs1)c1cccs1,-8.39%
6,Cc1ccc(C(=O)N2CCCC(c3ccccc3)=N2)cc1,3.86%
7,CC(NC(=O)c1ccccc1C(=O)O)c1ccc(-n2ccnc2)cc1 (configuration not stated),-0.91%
8,COC(=O)c1ccc(CNC(=O)C2CCC(=O)N(Cc3ccccn3)C2)cc1 (configuration not stated),4.62%
9,COc1ccccc1/C=C/C=N/n1c(-c2ccc(Cl)cc2Cl)n[nH]c1=S,-14.5%
10,COc1ccc(/C=N/Nc2nc3ccccc3c(=O)[nH]2)cc1,30.4% (active)
11,COc1cc(N=Cc2c(O)c3ccccc3oc2=O)c(OC)cc1Cl,3.99%
12,O=C(CSC1=NS(=O)(=O)c2cc(F)ccc2N1)Nc1ccccc1F,-6.67%
13,Cc1ccc(NC(=O)Nc2cc(-c3ccccc3)nn2C)cc1Cl,-13.2%
14,COC(=O)C1=C(C)N(C(C)c2ccccc2)C(=O)/C1=C\c1ccco1 (configuration not stated),1.04%
15,N#Cc1c(NCCO)ccc([N+](=O)[O-])c1NCCO,3.1%
16,C=CCNc1nc(Nc2ccc(Cl)cc2)nc(OC)n1,3.18%
17,COc1ccc(-c2sc3ccc(OC)cc3c2C#Cc2ccccn2)cc1,21.3% (active)
18,O=C(CCNS(=O)(=O)c1ccccc1C(F)(F)F)NCc1ccc2c(c1)OCO2,32.1% (active)
19,O=C(Cn1nc(C(=O)O)c2ccccc2c1=O)Nc1ccc(F)cc1,2.68%
20,CC1CCCN(S(=O)(=O)c2ccc(N(C(=O)c3cnccn3)C(C(=O)NC3CCCCC3)c3cccs3)cc2)C1 (configuration not stated),3.94%
21,COC(=O)c1cc(OC)c(OC)cc1NC(=O)C1CCCO1 (configuration not stated),-0.83%
22,COc1ccc(CNC(=O)c2ccc(NS(=O)(=O)c3ccc4[nH]c(=O)[nH]c4c3)cc2)cc1OC,-5.34%
23,COc1ccc2nc(NC(=O)NC3CCCCC3)sc2c1,-1.14%

row,Compound,activation
1,CC(=O)Oc1ccccc1C1=NN(C(C)=O)C(c2ccccc2)C1 (configuration not stated),1.13%
2,CCCOn1c(-n2nc(C)cc2C)nc2ccccc2c1=O,7.25%
3,Cc1cccc(C2C3=C(CCCC3=O)N=C3c4ccccc4C(=O)C32)c1 (configuration not stated),-13.4%
4,CCOC(=O)CCC(=O)OCC(=O)NC(C)C1CC2CCC1C2 (configuration not stated),2.01%
5,COc1ccccc1NS(=O)(=O)c1ccc(C(=O)N2CCN(c3ccccc3O)CC2)cc1,21.8% (active)
6,Cc1ccc(C)c(NC(=O)COC(=O)c2nn(C)c(=O)c3ccccc23)c1,14.6%
7,O=C(CCCn1c(=O)c2sccc2n(CC(=O)NCC2CCCO2)c1=O)NCc1ccco1 (configuration not stated),3.97%
8,CCn1c(SCC(=O)NC2=NCCS2)nnc1C(C)NC(=O)c1ccccc1F (configuration not stated),2.41%
9,COc1ccc(/C=N/Nc2ccccc2C(=O)O)cc1,1%
10,CC(=O)c1sc(N/N=C/c2ccc(C(C)C)cc2)nc1C,-6.85%
11,Cn1cc(CCC(=O)NCc2ccc3c(c2)OCO3)c2ccccc21,11.3%
12,CCOC(=O)C1=CN(Cc2ccc(Br)cc2)S(=O)(=O)NC1C (configuration not stated),-3.39%
13,COc1cc(CNCc2cccs2)cc(Br)c1OC,2.29%
14,COC(=O)c1cnc(Nc2cc(C)ccc2OC)c2ccccc12,35.2% (active)
15,O=C(CN1CCC(O)(c2cccc(C(F)(F)F)c2)CC1)NCCc1ccccc1,2.72%
16,C=CCSc1ccc(S(=O)(=O)N2CCN(C)CC2)cn1,6.46%
17,c1ccc2cc(CCCc3cc4ccccc4cn3)ncc2c1,-5.39%
18,COc1ccc(CN2CCC(c3nc4ccc(Cl)cc4[nH]3)CC2)cc1,-3.22%
19,COc1ccc(C)cc1Nc1nc(C)nc2c1oc1ccccc12,4.37%
20,O=C(c1ccc(N2CCOCC2)c([N+](=O)[O-])c1)N1CCN(S(=O)(=O)c2cccs2)CC1,-3.64%
21,C=CCn1c(SCc2nnc(-c3ccccc3)o2)nnc1C(O)c1ccccc1 (configuration not stated),-1.35%
22,CC(OC(=O)c1ccc2noc(-c3ccccc3)c2c1)C(N)=O (configuration not stated),-2.76%
23,CCCNc1ncnc2sc(C)c(C)c12,-0.52%

row,Compound,activation
1,CN(C)CCNC(=O)C(C(=O)c1ccccc1)n1ccccc1=O (configuration not stated),2.49%
2,O=C(COC(=O)C1CC2CCCC(C1)C2=O)NC(=O)c1ccccc1 (configuration not stated),-4.78%
3,COc1ccccc1N1CCN(C(=O)c2cn(-c3ccccc3)nc2-c2cccnc2)CC1,-2.98%
4,CCCc1cc(=O)oc2c(C)c(OCC(=O)Nc3ccccn3)ccc12,-8.09%
5,COc1ccc(NS(=O)(=O)c2ccc(C)c(C(=O)N(C)Cc3ccc(OC)cc3OC)c2)cc1,10.5%
6,NC(=O)c1ccccc1N=Cc1ccc2ccccc2c1,9.74%
7,COCCn1c(SCC(=O)Nc2nc(C)cs2)nnc1C(C)C,2.76%
8,CCCN1CCN(C(=O)CCCNC(=O)c2ccc(Cl)cc2)CC1,-2.14%
9,O=C1c2ccccc2C(O)N1Cc1ccccc1Cl (configuration not stated),-2.13%
10,CC(=O)Nc1ccc(NC(=O)C(C)OC(=O)c2ccccc2C(=O)c2ccc(Cl)c([N+](=O)[O-])c2)cc1 (configuration not stated),-0.74%
11,COc1ccc2nc(Nc3nc4ccc(NC(C)=O)cc4s3)sc2c1,28.4% (active)
12,Cc1cccc(NC(=O)c2cccc(C(=O)Nc3cccc(C)c3C)n2)c1C,-5.05%
13,COc1cccc(NC(=S)C(C#N)=C2N(C)c3ccccc3N2C)c1,0.38%
14,CCCNC(=O)CN(Cc1ccccc1F)S(=O)(=O)c1ccc(C)cc1,4.46%
15,CN(CC1CCCO1)S(=O)(=O)c1ccc(C(=O)Nc2ccc(F)cc2)cc1 (configuration not stated),-2.76%
16,ONC(=Nc1ccc(Cl)cc1)c1ccccc1Cl,4.43%
17,COc1ccccc1N1CCN(C(=O)c2ccc(S(=O)(=O)N3CCCCC3)cc2)CC1,-4.47%
18,COc1ccc(C2CC(c3cccs3)=NN2c2ccccc2)cc1 (configuration not stated),-24.6%
19,O=C(CCNc1n[nH]c(=O)[nH]c1=O)N/N=C\c1ccc(Br)cc1,-3.48%
20,Cc1c(S(=O)(=O)N2CC(C)CC(C)C2)c(=O)n(C)c(=O)n1C (configuration not stated),-6.15%
21,COCCCNC(=S)N(Cc1ccccc1)Cc1ccc(F)cc1,-1.61%
